From ChEMBL document CHEMBL4325832, “Novel Benzazole Derivatives Endowed with Potent Antiheparanase Activity” (J Med Chem, 2018)
Active and inactive are the calls of the source. No cut-off for these calls is given here.

Experiments:
Heparanase = target: T1, Heparanase (Homo sapiens, UniProt Q9Y251); test: Inhibition of recombinant HPSE GS3 (unknown origin) using fondaparinux as substrate incubated for 3 hrs in absence of light by WST1 based colorimetry
T1 sequence (Q9Y251 whole entry): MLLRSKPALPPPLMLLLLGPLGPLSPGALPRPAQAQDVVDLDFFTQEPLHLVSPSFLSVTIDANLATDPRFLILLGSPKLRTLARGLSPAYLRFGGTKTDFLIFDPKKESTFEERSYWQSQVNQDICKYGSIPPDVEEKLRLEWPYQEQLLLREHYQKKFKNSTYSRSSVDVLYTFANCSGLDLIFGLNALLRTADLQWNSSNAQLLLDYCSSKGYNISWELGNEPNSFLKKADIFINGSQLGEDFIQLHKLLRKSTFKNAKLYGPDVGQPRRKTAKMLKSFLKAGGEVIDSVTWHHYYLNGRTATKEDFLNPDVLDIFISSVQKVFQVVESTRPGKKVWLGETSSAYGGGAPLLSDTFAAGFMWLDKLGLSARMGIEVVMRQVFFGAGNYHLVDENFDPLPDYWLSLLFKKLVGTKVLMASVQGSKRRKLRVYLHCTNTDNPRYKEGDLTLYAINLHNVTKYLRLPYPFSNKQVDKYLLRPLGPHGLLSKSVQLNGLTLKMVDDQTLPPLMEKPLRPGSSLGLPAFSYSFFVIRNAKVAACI

U-87 MG [1] = test: Antiproliferative activity against human U87MG cells after 3 days by SRB assay
HT-1080 [2] = test: Inhibition of cell invasion in human HT1080 cells at 10 uM after 24 hrs by SRB staining based matrigel invasion chamber assay relative to control; format: functional
Procedure, shortened: (§1)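 HT1080, U87MG and U2OS cells pretreated with compound in complete medium for 24 h, harvested, resuspended in serum-free medium and seeded at 2.5 × 10^4 cells/filter into Growth Factor Reduced Matrigel-coated Transwell upper chambers. Same concentration in both upper and lower chambers. After 24 h, invaded cells SRB-stained and counted under microscope at 40X-100X. Student's 2-tailed t test, P<0.05.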

HT-1080 [3] = test: Antiproliferative activity against human HT1080 cells after 3 days by SRB assay
U2OS [4] = settings: Homo sapiens, 10 uM
U-87 MG [5] = test: Inhibition of cell invasion in human U87MG cells at 10 uM after 24 hrs by SRB staining based matrigel invasion chamber assay relative to control; format: functional, U-87MG ATCC; procedure, shortened: as §1
U2OS [6] = test: Antiproliferative activity against human U2OS cells after 3 days by SRB assay
U2OS [7] = test: Inhibition of cell invasion in human U2OS cells at 10 uM after 24 hrs by SRB staining based matrigel invasion chamber assay relative to control; settings: read-out: INH
HT-1080 [8] = test: Downregulation of HPSE1 mRNA expression in human HT1080 cells at 1 uM after 24 hrs by qPCR analysis; format: functional, cell-based
Procedure, shortened: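 HT1080 cells treated 24 h with compound at 1 μM. Total RNA extracted and reverse-transcribed. HPSE-1 mRNA quantified by real-time qPCR using the ΔΔCt method, […]. Expressed as percent of untreated cells.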

U2OS [9] = test: Inhibition of cell invasion in human U2OS cells at 1 uM after 24 hrs by SRB staining based matrigel invasion chamber assay relative to control; format: functional; procedure, shortened: as §1
U-87 MG [10] = test: Inhibition of cell invasion in human U87MG cells at 1 uM after 24 hrs by SRB staining based matrigel invasion chamber assay relative to control; format: functional, U-87MG ATCC; procedure, shortened: as §1
HT-1080 [11] = test: Inhibition of cell invasion in human HT1080 cells at 1 uM after 24 hrs by SRB staining based matrigel invasion chamber assay relative to control; format: functional; settings: HT-1080, 24 h; procedure, shortened: as §1
A204 [12] = test: Antiproliferative activity against human A204 cells after 72 hrs by cell counting analysis; settings: A204, 72 h
Homo sapiens [13] = organism: Homo sapiens; test: Anti-invasive activity against human CME1 cells after 24 hrs by SRB staining based matrigel invasion chamber assay; format: functional, cell-based
Procedure, shortened: (§2)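 CME-1 or A204 cells pretreated with drug in complete medium for 24 h, then resuspended in serum-free medium and placed in upper chamber of Growth Factor Reduced Matrigel-coated Transwells (1.2 × 10^5 CME-1 or 1.8 × 10^5 A204 cells/filter). Same drug concentration in both upper and lower chambers, 24 h. Invaded cells SRB-stained and counted microscopically. DMSO final 0.5% (CME-1) or 0.25% (A204).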

[14] = Antiproliferative activity against human CME1 cells assessed as inhibition of cell proliferation at 3.1 uM after 24 hrs by cell counting analysis relative to control; format: functional; design: scale not given: the % may be the effect or the level left
Procedure, shortened: (§3)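 CME-1 or A204 cells in RPMI plus 10% FBS, exposed to drug in DMSO or solvent alone for 24 h. Proliferation assessed by cell counting and expressed as percent inhibition versus control. DMSO final 0.5% (CME-1) or 0.25% (A204).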

A204 [15] = settings: Homo sapiens, 1.5 uM
[16] = Antiproliferative activity against human CME1 cells after 72 hrs by cell counting analysis
A204 [17] = test: Anti-invasive activity against human A204 cells after 24 hrs by SRB staining based matrigel invasion chamber assay; format: functional, cell-based; procedure, shortened: as §2
A204 [18] = test: Antiproliferative activity against human A204 cells assessed as inhibition of cell proliferation at 3.1 uM after 24 hrs by cell counting analysis relative to control; format: functional; design: scale not given: the % may be the effect or the level left; procedure, shortened: as §3
Homo sapiens [19] = organism: Homo sapiens; settings: 1.5 uM

`COc1ccc(C(=O)Nc2ccc(CNc3ccc(-c4nc5cc(CC(=O)O)ccc5[nH]4)cc3)cc2)cc1Br` showed an IC50 (Heparanase) of over 10 µM.
With `COc1ccc(C(=O)Nc2ccc(CNc3ccc(-c4nc5cc(CC(=O)N[C@@H](CCC(=O)O)C(=O)O)ccc5o4)cc3F)cc2)cc1Br` the IC50 (U-87 MG [1]; u-87mg atcc) was “Not Active”, the inhibition at 10 µM (HT-1080 [2]; HT-1080, 24 h) was 50 to 90% and the IC50 (HT-1080 [3]; ht-1080) was “Not Active”. The inhibition (U2OS [4]) was “inactive”, the inhibition at 10 µM (U-87 MG [5]) was 50 to 90% and the IC50 (U2OS [6]; u2os) was “Not Active”.
In the case of `COc1ccc(C(=O)Nc2ccc(CNc3ccc(-c4nc5cc(CC(=O)NCC(=O)O)ccc5o4)cc3F)cc2)cc1Br`, the IC50 (U-87 MG [1]; u-87mg atcc) is reported as “Not Active”, the IC50 (HT-1080 [3]; ht-1080) is reported as “Not Active” and the IC50 (U2OS [6]; u2os) is reported as “Not Active”.
Work on `COc1ccc(C(=O)Nc2ccc(CNc3ccc(-c4nc5cc(CC(=O)NCB(O)O)ccc5o4)cc3F)cc2)cc1Br` yielded an IC50 (Heparanase) of over 10 µM.
With `COc1ccc(C(=O)Nc2ccc(CNc3ccc(-c4nc5cc(CC(=O)N[C@@H](CCCCN)C(=O)O)ccc5o4)cc3F)cc2)cc1Br` the IC50 (Heparanase) was over 10 µM.
With `COc1ccc(C(=O)Nc2ccc(CNc3ccc(-c4nc5cc(CC(=O)NCC(=O)O)ccc5[nH]4)cc3F)cc2)cc1Br` the IC50 (U-87 MG [1]; u-87mg atcc) was “Not Active”, the inhibition (HT-1080 [2]) was “inactive” and the IC50 (HT-1080 [3]; ht-1080) was “Not Active”. The inhibition at 10 µM (U2OS [7]) was under 50%, the inhibition (U-87 MG [5]; U-87MG ATCC) was “inactive” and the IC50 (U2OS [6]; u2os) was “Not Active”. The IC50 (Heparanase) was 0.64 µM.
For `COc1ccc(C(=O)Nc2ccc(CNc3ccc(-c4nc5ccccc5[nH]4)cc3)cc2)cc1Br`, the IC50 (U-87 MG [1]; Homo sapiens, U-87 MG, 72 h) was 2.7 µM, the Activity (HT-1080 [8]) was “inactive” and the IC50 (HT-1080 [3]; Homo sapiens, HT-1080, 72 h) was 3.1 µM. It also gave an inhibition at 1 µM (U2OS [9]) of 50 to 90%, an inhibition at 1 µM (U-87 MG [10]) of 50 to 90% and an IC50 (U2OS [6]; Homo sapiens, U2OS, 72 h) of 2.1 µM. The inhibition at 1 µM (HT-1080 [11]) was 50 to 90%.
With `COc1ccc(C(=O)Nc2ccc(CNc3ccc(-c4nc5ccccc5[nH]4)cc3F)cc2)cc1Br` the IC50 (U-87 MG [1]; Homo sapiens, U-87 MG, 72 h) was 2.8 µM, the Activity (HT-1080 [8]) was “Active” and the IC50 (HT-1080 [3]; Homo sapiens, HT-1080, 72 h) was 8.7 µM. The IC50 (A204 [12]) was 3.4 µM, the Activity (Homo sapiens [13]) was “Dose-dependent effect” and the inhibition at 1 µM (U2OS [9]) was 50 to 90%. For the same compound, the inhibition at 1 µM (U-87 MG [10]) was 50 to 90%, the Activity [14] was 15% and the inhibition (A204 [15]) was “inactive”. The IC50 (U2OS [6]; Homo sapiens, U2OS, 72 h) was 1.7 µM, the inhibition at 1 µM (HT-1080 [11]) was 50 to 90% and the IC50 [16] was 3.9 µM. For the same compound, the Activity (A204 [17]) was “Dose-dependent effect”, the Activity (A204 [18]) was 5% and the inhibition (Homo sapiens [19]) was “inactive”.
Work on `COc1ccc(C(=O)Nc2ccc(CNc3ccc(-c4nc5cc(CC(=O)O)ccc5o4)cc3)cc2)cc1Br` yielded an IC50 (Heparanase) of over 10 µM.
